From ChEMBL document CHEMBL5257161, “Mycobacterium tuberculosis CitA activity is modulated by cysteine oxidation and pyruvate binding” (RSC Med Chem, 2023) come the findings set out here.

The test system of test [1] is Mycobacterium tuberculosis. Nature of the test: Binding affinity to Mycobacterium tuberculosis CitA R153ZM mutant expressed in Escherichia coli cells assessed as change in melting temperature in presence of pyruvate by thermal shift assay. In outline:
(§1)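 Thermal shift used 25 μM purified protein in 50 mM Tris pH 8.0 with 2 mM ligand (sodium pyruvate, OAA, or both), plus Protein Thermal Shift dye at 2X final. ΔTm was taken from the melt-curve derivative relative to protein without ligand.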

Test [2] deals with Mycobacterium tuberculosis. Nature of the test: Binding affinity to Mycobacterium tuberculosis CitA R149E mutant expressed in Escherichia coli cells assessed as change in melting temperature in presence of pyruvate by thermal shift assay. In short, it runs like this:
as §1

In test [3] the test system is Mycobacterium tuberculosis. As to the kind of experiment: Binding affinity to Mycobacterium tuberculosis CitA R153M mutant expressed in Escherichia coli cells assessed as catalytic constant by Michaelis-Menten analysis. In short, it runs like this: (§2)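 His-tagged CitA (wild type or variant) was expressed in E. coli, purified by cobalt affinity and size exclusion, then dialysed against 20 mM Tris pH 8.0. Activity was measured by DTNB (300 μM) thiol detection of released CoA at 412 nm, with OAA and AcCoA substrates and 10 nM enzyme, in 50 mM Tris pH 8.0 at 25 °C. A no-enzyme control was run. Triplicate runs were fitted to Michaelis–Menten.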

Test [4] has as its system Mycobacterium tuberculosis. As to the kind of experiment: Binding affinity to Mycobacterium tuberculosis CitA R149E mutant expressed in Escherichia coli cells assessed as Kcat/Km by Michaelis-Menten analysis. In short, it runs like this: as §2
For test [5], the system named is Mycobacterium tuberculosis. As to the kind of experiment: Binding affinity to Mycobacterium tuberculosis CitA R153M mutant expressed in Escherichia coli cells assessed as Kcat/Km by Michaelis-Menten analysis. In outline:
as §2

The test system of test [6] is Mycobacterium tuberculosis. As to the kind of experiment: Binding affinity to Mycobacterium tuberculosis CitA R153M mutant expressed in Escherichia coli cells assessed as apparent Km by Michaelis-Menten analysis. In outline:
as §2

For test [7], the system named is Mycobacterium tuberculosis. Nature of the test: Binding affinity to Mycobacterium tuberculosis CitA R153M mutant expressed in Escherichia coli cells assessed as Vmax by Michaelis-Menten analysis. In short, it runs like this:
as §2

In test [8] the test system is Mycobacterium tuberculosis. Nature of the test: Binding affinity to Mycobacterium tuberculosis CitA R149E mutant expressed in Escherichia coli cells assessed as catalytic constant by Michaelis-Menten analysis. In outline:
as §2

For test [9], the system named is Mycobacterium tuberculosis. Nature of the test: Binding affinity to Mycobacterium tuberculosis CitA R153ZM mutant expressed in Escherichia coli cells assessed as change in melting temperature by thermal shift assay. In outline: as §1
Test [10] relates to Mycobacterium tuberculosis. As to the kind of experiment: Binding affinity to Mycobacterium tuberculosis CitA R149E mutant expressed in Escherichia coli cells assessed as change in melting temperature by thermal shift assay. In outline: as §1
The subject of test [11] is Mycobacterium tuberculosis. As to the kind of experiment: Binding affinity to Mycobacterium tuberculosis CitA R149E mutant expressed in Escherichia coli cells assessed as apparent Km by Michaelis-Menten analysis. In short, it runs like this: as §2
For test [12], the system named is Mycobacterium tuberculosis. As to the kind of experiment: Binding affinity to Mycobacterium tuberculosis CitA R149E mutant expressed in Escherichia coli cells assessed as Vmax by Michaelis-Menten analysis. In short, it runs like this:
as §2

Test [13] deals with Mycobacterium tuberculosis. Nature of the test: Binding affinity to Mycobacterium tuberculosis CitA R153ZM mutant expressed in Escherichia coli cells assessed as change in melting temperature in presence of oxaloacetate by thermal shift assay. In outline: as §1
Test [14] relates to Mycobacterium tuberculosis. As to the kind of experiment: Binding affinity to Mycobacterium tuberculosis CitA R149E mutant expressed in Escherichia coli cells assessed as change in melting temperature in presence of oxaloacetate by thermal shift assay. In outline: as §1

As for `O=C(O)CC(=O)C(=O)O`, the ΔTm was 14.3 °C in [1], 10.7 °C in [2], 14.3 °C in test [9] and 10.8 °C in test [10]. Further, the kcat is 3.3 s⁻¹ in test [3] and 4.68 s⁻¹ in test [8]. Besides, the kcat/Km came out at 400000 M⁻¹ s⁻¹ in test [4] and 1.05e+06 M⁻¹ s⁻¹ in test [5]. For the same compound, the results for the Km in test [6] and in test [11] were 3.2 µM and 11.7 µM, respectively. Also, the Vmax in test [7] amounted to 2 µM/min; in [12], 2.8 µM/min.
On to `CC(=O)C(=O)O`, for which the shift in melting temperature (ΔTm) was found to be 0.51 °C in [9], 14.3 °C in test [13], 10.7 °C in test [14] and 0.47 °C in [10].
